# Most compounds without a hit are left out; they make up all but 4.6% or so of the library.
# NLRP3 yeast inh – NALP3 inhibition in yeast. Yeast reconstituted NLRP3/ASC/caspase-1, beta-gal luminescence, 24 h. AID 2825. actives 0.39% (n = 330,000). inhibition, % at 10 µM;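 active = inhibition of 50% or more; inactive = inhibition below 50%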;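 also: plate controls were induced DMSO wells for no effect and uninduced yeast grown without galactose for full effect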
# PolyA inh – yeast polyadenylation inhibition; actives 0.02% (n = 300,000); activity score, % at 12 µM; S. cerevisiae SKY197-pL101 polyadenylation reporter, beta-gal luminescence; efflux-impaired pdr1/pdr3 knockout yeast; score 100 = 6 SD above DMSO;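 active = lowest replicate activity score at least 50, where 100 means six control SD above control mean; inconclusive = lowest score under 50 but half or more replicates reach 50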;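 also: yeast exposed to compound for 9 h at 30 °C; higher score means more reporter readthrough which indicates perturbed polyadenylation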
# NALP1 inh – inhibitors of NALP1 inflammasome in yeast; actives 0.61% (n = 280,000); S. cerevisiae NALP1/ASC/caspase-1 growth, X-gal OD620, 72 h; inhibition, % at 10 µM; AID 2071; in the data active = inhibition mostly above about 24%, no sharp cut-off; inactive = mostly below about 32%
# Pemphigus Ab inh – blocks pemphigus antibody binding to human desmoglein-3; DSG3-coupled beads, scFv-anti-DSG3-GFP binding, flow cytometry; active compounds read low; binding (percent of control), % at 10 µM; actives 0.48% (n = 310,000); AID 588358;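 active = binding more than 3 SD below its plate's average and above zero; inconclusive = below that plate limit but binding exactly zero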;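 also: hits lower antibody fragment binding to DSG3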
# Target sequence (P32926 whole entry, looked up, the tested form may be a part): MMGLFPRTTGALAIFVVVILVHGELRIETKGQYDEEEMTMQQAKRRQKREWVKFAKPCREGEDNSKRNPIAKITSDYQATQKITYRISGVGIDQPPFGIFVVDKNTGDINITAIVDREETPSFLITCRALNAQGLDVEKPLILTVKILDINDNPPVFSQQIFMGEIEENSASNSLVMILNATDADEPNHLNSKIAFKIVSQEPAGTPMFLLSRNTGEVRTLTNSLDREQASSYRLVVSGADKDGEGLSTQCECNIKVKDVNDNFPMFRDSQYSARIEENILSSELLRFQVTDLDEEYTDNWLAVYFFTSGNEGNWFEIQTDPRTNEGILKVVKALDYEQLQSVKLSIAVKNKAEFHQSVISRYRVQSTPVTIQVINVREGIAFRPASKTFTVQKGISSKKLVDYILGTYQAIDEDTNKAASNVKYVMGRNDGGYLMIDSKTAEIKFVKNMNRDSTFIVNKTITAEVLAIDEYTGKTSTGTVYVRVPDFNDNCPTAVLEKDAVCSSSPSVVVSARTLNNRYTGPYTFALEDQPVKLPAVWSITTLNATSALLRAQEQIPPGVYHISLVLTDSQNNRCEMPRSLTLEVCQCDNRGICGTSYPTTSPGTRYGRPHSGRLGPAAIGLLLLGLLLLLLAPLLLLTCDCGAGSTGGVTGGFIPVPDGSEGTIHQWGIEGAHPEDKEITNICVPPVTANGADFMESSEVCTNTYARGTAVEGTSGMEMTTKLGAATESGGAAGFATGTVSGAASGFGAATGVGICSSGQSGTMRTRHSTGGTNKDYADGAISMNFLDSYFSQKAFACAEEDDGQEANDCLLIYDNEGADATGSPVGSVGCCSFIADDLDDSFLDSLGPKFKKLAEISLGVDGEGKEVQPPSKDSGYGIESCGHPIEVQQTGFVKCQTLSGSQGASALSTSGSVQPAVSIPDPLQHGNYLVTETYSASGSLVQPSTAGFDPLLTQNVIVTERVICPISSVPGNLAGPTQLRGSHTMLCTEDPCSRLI
# Arrestin-AP2 inh – human beta-arrestin and AP2 interaction inhibition; FITC-arrestin peptide / GST-AP2 beads, flow cytometry; AP2 beta2 appendage carries R879A mutation; inhibition, % at 10 µM; actives 0.31% (n = 340,000); AID 504490;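 active = inhibition above a set limit, near 3 SD of compounds lacking own fluorescence, cut at about 54% in these data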;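 also: plate controls were DMSO wells for no effect and 5 µM unlabelled arrestin peptide for full effect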
#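 test system = AP2 appendage R879A on GSH beads | buffer or medium = PBS plus Tween 20 (0.05%) and BSA (0.1%) | incubation = 12 min plus 1 h, RT | detection = bead flow cytometry, FITC channel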
# ALR H2O2 inh – inhibitors of human sulfhydryl oxidase ALR. inhibition, % (no concentration beside the values). purified ALR, DTT oxidation, H2O2 HRP-luminol luminescence. P55789. actives 3.8% (n = 290,000);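 active = mean replicate inhibition above about 79%, with every replicate also reaching it, limit read from the data; inconclusive = only one of the two criteria met; inactive = mean below limit and not every replicate reaching it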
# * marks the source's active call; other numbers are inactive results; i = inactive; ? = inconclusive; / = no result given.
SMILES,NLRP3 yeast inh,PolyA inh,NALP1 inh,Pemphigus Ab inh,Arrestin-AP2 inh,ALR H2O2 inh
COC(=O)c1ccc(CN(C)S(=O)(=O)c2cccs2)cc1,22,5,28,94,-2,25
COc1ccc(CN2CCN(C(=O)CCC(=O)Nc3nnc(C4CCCCC4)s3)CC2)cc1F,9,1,8,103,14,-2
COc1ccc(C(=O)N/N=C/C2CC=CCC2)cc1OC (stereo unspecified),6,0,11,114,-4,93*
CCC(C)NC(=O)c1cc2c(=O)n(CC)c3ccccc3c2s1 (stereo unspecified),-2,1,14,94,2,/
CCN(CC)CCn1c2c(c(SCC(=O)Nc3cccc4ccccc34)nc1=O)CCCC2,15,-6,/,95,25,96*
Cn1c(=S)[nH]c2ccccc21,-14,/,3,/,-3,84*
Cc1cnc(=O)[nH]c1SCC(=O)Nc1nccs1,3,4,/,103,-11,97*
Cc1ccc(NC(=O)CSc2nccn(-c3ccc4c(c3)OCCO4)c2=O)cc1,20,20,/,103,25,99*
CC(C)(C)c1ccc(S(=O)(=O)N2CCN(Cc3cc4c(cc3O)OCO4)CC2)cc1,10,/,/,/,-14,/
CCCCN1C(=N)N([C@@H](CN2CCC[C@H]2CN2C(N)=NC[C@@H]2Cc2ccccc2)C(C)C)C[C@H]1Cc1ccccc1,10,/,/,106,5,4
COc1ccc(/C=N/Nc2ccc(C(=O)O)cc2)cc1OC,-9,2,/,86,-2,/
O=[N+]([O-])c1ccccc1/C=N/n1c(C2CCCCC2)n[nH]c1=S,20,-14,3,102,-3,97*
CC(NC(=O)c1ccccc1F)c1nnc(SCC(=O)Nc2nnc(C3CC3)s2)n1C (stereo unspecified),5,-23,/,99,-5,/
CCc1ccc(N=C2NC(=O)/C(=C/c3cc(OC)c(O)c(OC)c3)S2)cc1,30,91*,4,99,6,43
NC(=O)c1ccc(NC(=O)CSc2nnc(C3CCCCC3)n2N)cc1,8,-1,26,107,35,-5
CC(Nc1ccc2c(c1)OCCO2)C(=O)N1c2ccccc2CC1C (stereo unspecified),12,-5,-6,110,5,98*
N#CC1=C(N)SC(N)=C(C#N)C1c1ccc([N+](=O)[O-])cc1,2,14,6,106,-1,98*
COc1cnc(-c2ccccn2)nc1Oc1cccc(Cl)c1,29,-27,9,98,-8,95*
CC(C)(C)C(=O)N(Cc1ccc(Cl)cc1)c1cnccn1,1,1,9,105,-1,0
COc1ccc([C@@H]2C[C@H]3[C@@H](CN2S(=O)(=O)c2ccccc2)C(=O)C[C@@H](c2ccc(C)cc2)N3S(=O)(=O)c2ccc(C)cc2)cc1,/,/,/,98,/,/
Brc1ccccc1-n1nnc(-c2nccs2)n1,30,-8,10,104,8,-6
CCc1ccc(NC(=O)CSc2nc(=O)n(CCCN3CCOCC3)c3c2CCC3)cc1,14,9,/,97,-6,98*
COc1ccc(-[n+]2c(C)cc(/C=C3\Sc4ccccc4N3C)cc2C)cc1,12,-15,28*,139,/,95*
COc1ccc(S(=O)(=O)N2CCC(NC(=O)C3CCCCC3)CC2)cc1,22,17,2,91,-8,/
Cc1cc2cc(CNC(=O)NC3CCCCC3)ccc2[nH]1,0,-7,11,74*,10,-4
SMILES,NLRP3 yeast inh,PolyA inh,NALP1 inh,Pemphigus Ab inh,Arrestin-AP2 inh,ALR H2O2 inh
CCn1c(CN2CCN(C(c3ccccc3)c3ccccc3)CC2)nc2c1c(=O)n(C)c(=O)n2C,5,-11,18,103,-1,-19
CC(=O)Nc1cccc(N=NN2CCCCC2)c1,7,/,0,102,16,88*
NNC(=O)c1cccc(COc2ccccc2Br)c1,13,-8,-10,93,7,98*
Cc1nc(SCc2cccc(F)c2)[nH]c(=O)c1C#N,21,-10,-8,98,1,84*
COc1cccc(Nc2ncccc2C(=O)NCc2ccccc2)c1,/,/,-4,175,-6,/
COC(=O)c1nc(-c2ccccc2)oc1N(C)C,21,10,22,105,22,22
O=S(=O)(c1ccc(F)cc1)N1CCN(Cc2cc3c(cc2Br)OCCO3)CC1,9,/,/,/,-7,-2
Cc1ccc(C(=O)CSc2nc(C(C)C)nc3ccccc23)cc1,8,-16,3,101,6,98*
COc1cc(/C=C2\SC(=S)N(CCC(=O)Nc3ccccc3)C2=O)cc(OC)c1OC,24,11,29*,93,-12,-1
CN(C)c1ccc(NC(=O)CN2CCN(S(=O)(=O)c3cc(Cl)ccc3Cl)CC2)cc1,18,10,14,100,1,99*
Cc1ccc(-c2nc(CS(=O)(=O)CC(=O)N3CCCCCC3)c(C)o2)cc1,-2,9,29,82,4,95*
CCOC(=O)c1ccc(NC(=O)CN2C(=O)CSC(C)C2=O)cc1 (stereo unspecified),-5,16,31,93,3,1
COc1ccc(C2=NOC(C(=O)Nc3cccc(O)c3)C2)cc1 (stereo unspecified),5,13,13,82*,2,12
CCCCCCN(C(=O)CCCCCN1C(=O)NC(c2ccc([N+](=O)[O-])cc2)C(C(=O)OCc2ccccc2)=C1C)C(C(=O)NCCCC)C1CCCCC1 (stereo unspecified),/,/,/,93,6,/
CCN(CC)C(=O)CSc1ncnc2c1nnn2-c1ccc(F)cc1,20,16,7,108,6,-1
COc1ccccc1C(=O)NC(=O)CSc1nncn1C(C)C,12,-3,/,101,24,-1
O=C(CSCc1ccc(Cl)cc1Cl)Nc1c[nH]c(=O)[nH]c1=O,9,20,28,105,-4,0
CN1CCN(C(=O)C(=O)c2cn(CC(=O)N3CCOCC3)c3ccccc23)CC1,/,/,/,98,/,/
COc1ccccc1-n1c(SCc2cc(=O)oc3cc(O)ccc23)nc2ccccc2c1=O,9,-17,32,98,-13,-9
Nc1n[nH]c(N)c1N=Nc1ccccc1F,6,9,3,115,-8,18
CN(Cc1ccccc1)C(=O)C1CCN(S(=O)(=O)c2ccc(-n3cnnn3)cc2)CC1,18,-6,-3,92,2,/

# Screening data as filed in PubChem BioAssay.
